Results collected from several papers.
Protocols differ between the studies behind these lines.
Target: Serine/threonine-protein kinase Nek1 (NEK1, Homo sapiens, UniProt Q96PY6)
Sequence (Q96PY6 1-1258, as in one of the studies): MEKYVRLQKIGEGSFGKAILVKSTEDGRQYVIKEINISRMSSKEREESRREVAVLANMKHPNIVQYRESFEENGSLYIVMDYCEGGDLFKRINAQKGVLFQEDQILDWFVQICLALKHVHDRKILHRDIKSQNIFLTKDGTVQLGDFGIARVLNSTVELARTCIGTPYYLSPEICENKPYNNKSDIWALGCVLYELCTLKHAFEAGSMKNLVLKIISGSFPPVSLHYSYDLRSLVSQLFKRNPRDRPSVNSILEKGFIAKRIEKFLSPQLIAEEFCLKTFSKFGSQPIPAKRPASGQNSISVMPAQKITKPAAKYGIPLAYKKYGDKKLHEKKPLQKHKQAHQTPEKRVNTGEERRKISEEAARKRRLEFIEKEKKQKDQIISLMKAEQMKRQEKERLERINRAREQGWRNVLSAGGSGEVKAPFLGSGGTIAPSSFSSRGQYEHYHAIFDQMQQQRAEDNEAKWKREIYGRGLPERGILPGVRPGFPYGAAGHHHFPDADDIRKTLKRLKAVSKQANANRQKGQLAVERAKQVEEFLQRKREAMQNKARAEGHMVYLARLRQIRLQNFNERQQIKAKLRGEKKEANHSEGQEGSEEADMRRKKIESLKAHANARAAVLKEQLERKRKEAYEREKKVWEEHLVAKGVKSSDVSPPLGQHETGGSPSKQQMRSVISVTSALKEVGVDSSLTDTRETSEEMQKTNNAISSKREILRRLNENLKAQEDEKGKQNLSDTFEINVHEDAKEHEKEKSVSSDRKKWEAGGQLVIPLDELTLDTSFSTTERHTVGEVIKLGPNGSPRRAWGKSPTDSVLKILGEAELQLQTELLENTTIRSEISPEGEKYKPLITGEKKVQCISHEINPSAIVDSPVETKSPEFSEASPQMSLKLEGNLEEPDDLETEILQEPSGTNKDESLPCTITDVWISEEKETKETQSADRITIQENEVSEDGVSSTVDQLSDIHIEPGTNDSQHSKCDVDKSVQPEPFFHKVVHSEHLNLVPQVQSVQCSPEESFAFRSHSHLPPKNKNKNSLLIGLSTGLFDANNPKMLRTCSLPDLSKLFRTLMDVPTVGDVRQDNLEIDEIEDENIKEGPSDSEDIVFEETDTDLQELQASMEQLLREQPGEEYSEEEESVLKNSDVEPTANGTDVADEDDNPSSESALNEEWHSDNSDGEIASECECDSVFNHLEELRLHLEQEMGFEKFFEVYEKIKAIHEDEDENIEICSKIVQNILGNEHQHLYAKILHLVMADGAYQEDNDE

SMILES	test	setting	remaining binding
Cn1cc(Cl)c2c(Oc3c(F)cc(Nc4cc(Cl)nc(N)n4)cc3F)ccnc21	cell-free assay, competition with immobilised ligand	0.1 µM	100%
N[C@@H]1CCN(c2nccc(-c3cnn4ncccc34)n2)C1	binding	1 µM	100%
Cc1cnc(Nc2ccc(C(=O)N3CCC(N4CCCC4)CC3)cc2)nc1-c1cc2ccccc2s1	binding, competition with immobilised ligand	1 µM	18%
CN(C)C(=O)Cn1cc(-c2nc([C@@](C)(c3ccc(-c4cnc(N)nc4)cc3)C3CC3)no2)cn1	cell-free assay, competition with immobilised ligand	1 µM	100%
CN(C)c1ncc(F)c(-c2cnn3ncccc23)n1	binding	1 µM	100%
O=C(c1ccc(Nc2ncc(Cl)c(-c3cc4ccccc4s3)n2)cc1)N1CCC(N2CCCC2)CC1	binding, competition with immobilised ligand	1 µM	27%
CCN1CCN(Cc2ccc(C(=O)Nc3ccc(C)c(Oc4ccc5c(c4)CC(=O)N5)c3)cc2C(F)(F)F)CC1	binding, competition with immobilised ligand	1 µM	100%
CC1CCCN1c1nccc(-c2cnn3ncccc23)n1 (stereo not shown)	binding	1 µM	100%
O=C(c1ccc(Nc2nccc(-c3cc4ccccc4s3)n2)cc1)N1CCC(N2CCCC2)CC1	binding, competition with immobilised ligand	1 µM	31%
C=CC(=O)N1CCC(C(=O)NCC(=O)N2CCN(c3nc(-c4cnc(N)nc4C(F)F)nc(N4CCOCC4)n3)CC2)CC1	binding, competition with immobilised ligand	1 µM	96%
C[C@@H](c1ccc(-n2cnc3c(N)ncnc32)cc1)N1CCc2nn(C)c(Cc3ccccc3)c2C1=O	binding, competition with immobilised ligand	0.1 µM	87%
CS(=O)(=O)NCC[C@H](NC(=O)c1cncc2c1cnn2-c1ccc(F)cc1)c1ccnc(S(C)(=O)=O)c1	cell-free assay, competition with immobilised ligand	1 µM	45%
CN(CCCC(F)(F)F)c1nccc(-c2cnn3ncccc23)n1	binding	1 µM	100%
O=C(NCc1ncc(C(F)(F)F)cc1Cl)c1ccc2c(c1)C1(CCS(=O)(=O)CC1)[C@H](C1CC1)N2S(=O)(=O)c1ccc(F)cc1	cell-free assay, competition with immobilised ligand	1 µM	100%
C[C@H]1CCN(c2nccc(-c3cnn4ncccc34)n2)C1	binding	1 µM	100%
CCC(=O)N[C@H]1CC[C@@H](C(=O)N(C)c2ccc(-c3nc4ccccc4o3)cc2)C1	cell-free assay, competition with immobilised ligand	1 µM	100%
c1cncc(-c2cccc(Nc3nccc(NC4CCCCC4)n3)c2)c1	binding, competition with immobilised ligand	10 µM	91%
Cn1nc(C(=O)NCc2ccc(C(=O)O)cc2)cc1-c1ccc2[nH]ccc2c1	cell-free assay, competition with immobilised ligand	0.1 µM	100%
CN(C)c1nccc(-c2cnc3ncccn23)n1	binding	1 µM	100%
COc1cnc(Nc2cccc(S(N)(=O)=O)c2)nc1N1CCN(c2ccccc2)CC1	binding, competition with immobilised ligand	1 µM	92%
COc1ccnn2ncc(-c3ccnc(N(C)C)n3)c12	binding	1 µM	100%
O=C(Nc1c[nH]nc1C(=O)NC1CCNCC1)c1cc(F)cc(F)c1	binding, competition with immobilised ligand	1 µM	100%
